Here are results for three compounds from ChEMBL document CHEMBL1123476, “Synthesis of congeners and prodrugs of the benzene maleimide photoadduct mitindomide as potential antitumor agents. 2” (J Med Chem, 1986).

Where “and” joins values, the source holds several entries; their conditions need not be identical. Identical values can stand only once.

The test system of data set [1] is P388. The data set is described as follows: Compound was tested for antitumor activity in P-388 lymphocytic leukemia system at 25 mg/kg dose levels per injection. The data set is classed as functional, Mus musculus. A digest of the protocol:
(§1)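 P-388 leukemia in vivo, dosed Q01D×09 (one injection daily for 9 days, mg/kg per injection). Activity is %T/C, the median lifetime of treated animals divided by that of controls, ×100. Live animals on day 4 were counted against the total (survivors day 4). Repeat tests were done independently at different times.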

The test system of data set [2] is P388. The data set is described as follows: Compound was tested for antitumor activity in P-388 lymphocytic leukemia system at 30 mg/kg dose levels per injection. The data set is classed as functional, Mus musculus. The procedure, abridged:
as §1

Data set [3] deals with P388. The data set can be described thus: (§2) Antitumor activity in P-388 lymphocytic leukemia system at 50 mg/kg dose levels per injection. The data set is classed as functional, Mus musculus. The procedure, abridged: as §1
The test system of data set [4] is P388. The data set can be described thus: Compound was tested for antitumor activity in P-388 lymphocytic leukemia system and the difference in body weight was calculated at 60 mg/kg dose levels per injection. It counts as functional, Mus musculus.
Data set [5] relates to P388. The data set can be described thus: Compound was tested for antitumor activity in P-388 lymphocytic leukemia system at 60 mg/kg dose levels per injection. The data set is classed as functional, Mus musculus. The procedure, abridged:
as §1

Data set [6] concerns P388. The data set is described as follows: (§3) Antitumor activity in P-388 lymphocytic leukemia system at 100 mg/kg dose levels per injection. It counts as functional, Mus musculus. A digest of the protocol:
(§4)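 P-388 leukemia in animals, Q01D×09 schedule: dose given daily for 9 days, in mg/kg per injection. Read-outs are survivors on day 4 (live/total animals), body-weight difference test minus control (g), and % T/C (median lifetime of treated ÷ median lifetime of controls × 100). Some compounds were tested in independent runs at different times.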

Data set [7] has as its system P388. The data set can be described thus: Antitumor activity in P-388 lymphocytic leukemia system and the difference in body weight was calculated at 25 mg/kg dose levels per injection. It counts as functional, Mus musculus.
The nature of data set [8]: Solubility was determined. It counts as physicochemical.
For data set [9], the system named is P388. The data set is described as follows: Compound was tested for antitumor activity in P-388 lymphocytic leukemia system at 166.7 mg/kg dose levels per injection; 3/6. It counts as functional, Mus musculus. A digest of the protocol:
as §4

Data set [10] concerns P388. The data set can be described thus: Antitumor activity in P-388 lymphocytic leukemia system and the difference in body weight was calculated at 200 mg/kg dose levels per injection. The data set is classed as functional, Mus musculus.
In data set [11] the test system is P388. The data set is described as follows: Compound was tested for antitumor activity in P-388 lymphocytic leukemia system at 200 mg/kg dose levels per injection; 5/6. It counts as functional, Mus musculus. The procedure, abridged: as §4
Data set [12] has as its system P388. The data set is described as follows: Compound was tested for antitumor activity in P-388 lymphocytic leukemia system at 50 mg/kg dose levels per injection; 5/6. The data set is classed as functional, Mus musculus. A digest of the protocol: as §4
For data set [13], the system named is P388. The data set is described as follows: Compound was tested for antitumor activity in P-388 lymphocytic leukemia system at 30 mg/kg dose levels per injection; 6/6. The data set is classed as functional, Mus musculus. A digest of the protocol: as §4
Data set [14] has as its system P388. The data set can be described thus: Compound was tested for antitumor activity in P-388 lymphocytic leukemia system and the difference in body weight was calculated at 30 mg/kg dose levels per injection. The data set is classed as functional, Mus musculus.
For data set [15], the system named is P388. The data set can be described thus: Antitumor activity in P-388 lymphocytic leukemia system at 25 mg/kg dose levels per injection. It counts as functional, Mus musculus. The procedure, abridged:
as §4

The subject of data set [16] is P388. The description is as §3. The data set is classed as functional, Mus musculus. As to conditions: 100 mg/kg. The procedure, abridged: as §1
Data set [17] relates to P388. The data set can be described thus: Antitumor activity in P-388 lymphocytic leukemia system and the difference in body weight was calculated at 50 mg/kg dose levels per injection. It counts as functional, Mus musculus.
Data set [18] relates to P388. The data set is described as follows: Antitumor activity in P-388 lymphocytic leukemia system and the difference in body weight calculated at 100 mg/kg dose levels per injection. The data set is classed as functional, Mus musculus. Conditions: 100 mg/kg.
Data set [19] concerns P388. The data set can be described thus: Compound was tested for antitumor activity in P-388 lymphocytic leukemia system and the difference in body weight was calculated at 166.7 mg/kg dose levels per injection. The data set is classed as functional, Mus musculus.
Data set [20] has as its system P388. The data set is described as follows: Compound was tested for antitumor activity in P-388 lymphocytic leukemia system at 60 mg/kg dose levels per injection; 6/6. It counts as functional, Mus musculus. A digest of the protocol:
as §4

In data set [21] the test system is P388. The data set can be described thus: Compound was tested for antitumor activity in P-388 lymphocytic leukemia system at 200 mg/kg dose levels per injection. It counts as functional, organism-based. Set-up: dose 200 mg/kg. Conditions: Mus musculus. A digest of the protocol: as §1
Data set [22] can be described thus: Solubility was determined; INS= less than 0.1. It counts as physicochemical.
Data set [23] relates to P388. Described as §2. It counts as functional, Mus musculus. A digest of the protocol: as §4
The source holds these as a separate data set.

For data set [24], the system named is P388. The data set can be described thus: Antitumor activity in P-388 lymphocytic leukemia system at 25 mg/kg dose levels per injection. As to conditions: 25 mg/kg. The data set is classed as functional, Mus musculus. A digest of the protocol:
as §1

In data set [25] the test system is P388. The data set is described as follows: Compound was tested for antitumor activity in P-388 lymphocytic leukemia system at 50 mg/kg dose levels per injection; 6/6. The data set is classed as functional, Mus musculus. A digest of the protocol:
as §4

The test system of data set [26] is P388. The data set can be described thus: Compound was tested for antitumor activity in P-388 lymphocytic leukemia system at 200 mg/kg dose levels per injection; 4/6. It counts as functional, Mus musculus. The procedure, abridged:
as §4

For data set [27], the system named is P388. The data set is described as follows: Compound was tested for antitumor activity in P-388 lymphocytic leukemia system at 200 mg/kg dose levels per injection; 3/6. It counts as functional, Mus musculus. The procedure, abridged:
as §4

In data set [28] the test system is P388. The data set can be described thus: (§5) Antitumor activity in P-388 lymphocytic leukemia system at 200 mg/kg dose levels per injection. It counts as functional, Mus musculus. As to conditions: 200 mg/kg. A digest of the protocol: as §1
Data set [29] has as its system P388. The data set is described as follows: Compound was tested for antitumor activity in P-388 lymphocytic leukemia system at 400 mg/kg dose levels per injection; 5/6. It counts as functional, Mus musculus. The procedure, abridged: as §4
Data set [30] concerns P388. The data set is described as follows: Compound was tested for antitumor activity in P-388 lymphocytic leukemia system. at 400 mg/kg dose levels per injection. It counts as functional, Mus musculus. The procedure, abridged: as §1
The test system of data set [31] is P388. Described as §5. The data set is classed as functional, Mus musculus. The procedure, abridged:
as §4

Data set [32] concerns P388. The data set is described as follows: Compound was tested for antitumor activity in P-388 lymphocytic leukemia system and the difference in body weight was calculated at 400 mg/kg dose levels per injection. It counts as functional, Mus musculus.

For orientation: T/C means the ratio of treated to control. Consider `CN1CCN(CN2C(=O)C3C4C=CC(C3C2=O)C2C3C(=O)N(CN5CCN(C)CC5)C(=O)C3C42)CC1` (stereo unspecified), for which the T/C was 99% in the data set with P388 [1]; 116% in the data set with P388 [2]; 106% in the data set on P388 [3]; 165% in the data set on P388 [5]; 200% and 211% in the data set with P388 [16]. The Weight difference in the data set on P388 [4] was -3.1 g; with P388 [7], -0.6 g; in the data set with P388 [10], -9 g; in the data set with P388 [14], -0.2 g; in the data set on P388 [17] it was -1.3 g; in the data set with P388 [18] it was -3.7 g and -4.9 g. Besides, the Weight difference in the data set with P388 [19] is listed as -5.1 g. For the same compound, the “Survivors at day 4” value in the data set with P388 [6] stood at 6; in the data set with P388 [9] it was 3; with P388 [11], 5; with P388 [12], 5; with P388 [13], 6; with P388 [15], 6. In the data set on P388 [20], the “Survivors at day 4” value was found to be 6. Besides, the Solubility in data set [8] was determined as 1.5%.
For the compound `O=C1C2C3C=CC(C2C(=O)N1CN1CCOCC1)C1C2C(=O)N(CN4CCOCC4)C(=O)C2C31` (stereo unspecified), the T/C is 148% and 141% in the data set on P388 [3] (50 mg/kg); “Toxic” in the data set with P388 [21]; 120% and 125% in the data set on P388 [24]; 120% and 174% in the data set with P388 [16]. In addition, the Solubility result in data set [22] was “Insoluble”. The “Survivors at day 4” value is 6 in the data set on P388 [6]; 6 with P388 [23]; 6 in the data set on P388 [25]; 6 with P388 [15]; 4 in the data set with P388 [26]; 3 in the data set with P388 [27]. The Weight difference in the data set with P388 [7] (25 mg/kg) was -1 g and -0.9 g; in the data set with P388 [10] (200 mg/kg), -6.2 g and -5.9 g; with P388 [17] (50 mg/kg), -1.7 g and -1.5 g; with P388 [18], -4.8 g and -3.9 g.
In the case of `CCN(CC)CN1C(=O)C2C3C=CC(C2C1=O)C1C2C(=O)N(CN(CC)CC)C(=O)C2C31` (stereo unspecified), the T/C is 103% with P388 [1]; 111% and 102% in the data set with P388 [3] (50 mg/kg); 139% and 125% in the data set on P388 [28]; 117% and 116% in the data set with P388 [16]; 111% in the data set with P388 [30]. The Solubility result in data set [22] is reported as “Insoluble”. Besides, the “Survivors at day 4” value in the data set on P388 [6] was 6; in the data set with P388 [23], 6; with P388 [15], 6; in the data set on P388 [29] it was 5; with P388 [31], 6. Besides, the Weight difference with P388 [7] is 0 g; in the data set with P388 [10] (200 mg/kg), -0.7 g and -0.6 g; with P388 [17] (50 mg/kg), -1 g and -0.5 g; in the data set with P388 [32], -0.9 g; in the data set with P388 [18], -0.8 g and -0.4 g.
